We go through four molecules from PMC8100350 (International Journal for Parasitology: Drugs and Drug …, 2021).

Like-named read-outs stand apart in the source and are kept apart here.

Holding throughout (type): cell-based
For one experiment, the system named is P. falciparum 3D7. Kind of experiment: [3H]-hypoxanthine incorporation growth inhibition assay, P. falciparum 3D7. The following applies: for IC50: mean ± SD.
The subject of a further experiment is P. falciparum C2B. Conditions: 48 h, 72 h and 96 h assays (all time points). The method in brief:
(§1)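 Sorbitol-synchronised ring stages in O+ erythrocytes, run as 48 h (1% parasitaemia, 1% haematocrit, label at start), 72 h (0.25%, 2.5%, label ~48 h) or 96 h (0.1%, 2%, medium change plus label ~72 h). Read-out was [3H]-hypoxanthine incorporation by scintillation. IC50 by log-linear interpolation against 0.5% DMSO; triplicate wells, ≥2 independent assays. RI = resistant-line IC50/3D7 IC50. Controls: chloroquine (Dd2), atovaquone (C2B), cycloguanil (FCR3).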

A further experiment relates to P. falciparum Dd2. The method in brief:
as §1

Experiment [1] relates to Neonatal foreskin fibroblast (NFF) cells. Kind of experiment: Human cell cytotoxicity assay, NFF. Conditions: read-out: NFF IC50. Put shortly:
(§2)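 NFF and HEK293 cells were grown in RPMI 1640 with 10% FCS and 1% streptomycin at 37 °C and 5% CO2. Exposure was 72 h. Growth inhibition was taken against matched DMSO controls. IC50 came from log-linear interpolation, as the mean ± SD of three independent experiments, each in triplicate.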

Experiment [2] deals with human embryonic kidney (Hek293) cells. Put plainly: Human cell cytotoxicity assay, HEK293. Conditions: HEK293, read-out: HEK293 IC50. The method in brief:
as §2

In experiment [3] the test system is P. falciparum 3D7 parasites. Kind of experiment: Isopentenyl pyrophosphate. The following applies: for rescue of growth inhibitory activity by IPP supplementation: 96 h assay, 200 μM IPP; for IC50: Plasmodium falciparum, 3D7, 96 h. The method in brief:
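3D7 ring stages, sorbitol-synchronised, in O+ erythrocytes (0.1% parasitaemia, 2% haematocrit). Two identical 96 h assays ran in parallel, one with and one without 200 μM IPP. At ~72 h medium was replaced with fresh medium containing [3H]-hypoxanthine, incubated 24 h more, frozen, harvested and counted. Clindamycin was the positive control. IC50 by log-linear interpolation; triplicate wells, ≥3 independent experiments; unpaired t-test.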

Where [4] appears, read: Plasmodium falciparum, 3D7, 48 h, read-out: P. falciparum 3D7 IC50, 48 h, 48 h assay (fast action).
The mark [5] stands for this setting: Plasmodium falciparum, 3D7, 72 h, read-out: P. falciparum 3D7 IC50, 72 h, 72 h assay.
Where [6] appears, read: Plasmodium falciparum, 3D7, 96 h, read-out: P. falciparum 3D7 IC50, 96 h, 96 h assay (slow action).

As a reminder, the IC50 is the midpoint of a concentration-inhibition curve. On to `CCOC(=O)N[C@@H]1CC[C@@H]2[C@@H](C1)C[C@H]1C(=O)O[C@H](C)[C@H]1[C@H]2/C=C/c1ccc(-c2cccc(F)c2)cn1` [Vorapaxar], for which the “fold less active than himbeline” value with P. falciparum 3D7 (96 h assays, 3D7) is reported as ~ 6 fold. For the same molecule, the IC50 was 11200 ± 3000 nM in the experiment on P. falciparum 3D7 (setting [4]); 3930 ± 1070 nM with P. falciparum 3D7 (setting [5]); 3500 nM in the experiment with P. falciparum 3D7 (setting [6]); 3520 ± 250 nM in the experiment on P. falciparum 3D7 (read-out: P. falciparum 3D7 IC50, 96 h, 96 h assay (slow action)).

For the molecule `O=C1C(O)=C([C@H]2CC[C@H](c3ccc(Cl)cc3)CC2)C(=O)c2ccccc21` [ATQ, atovaquone], the “Resistance Index (RI), C2B versus 3D7, text summary” value in the experiment on P. falciparum C2B is > 2000.

In the case of `CCN(CC)CCCC(C)Nc1ccnc2cc(Cl)ccc12` (stereo not shown) [Chloroquine], the “RI (Dd2 IC50/3D7 IC50), 48h” value in the experiment on P. falciparum Dd2 (48 h assay) is 3. In the experiment on P. falciparum Dd2 (72 h assay), the “RI (Dd2 IC50/3D7 IC50), 72h” value came to 3. Also, in the experiment with P. falciparum Dd2 (96 h assay), the “RI (Dd2 IC50/3D7 IC50), 96h” value amounted to 7. The IC50 in experiment [1] was 35400 ± 3600 nM; in the experiment with P. falciparum 3D7 (setting [4]), 8 ± 2 nM; with P. falciparum 3D7 (setting [5]) it was 6 ± 4 nM; with P. falciparum 3D7 (setting [6]), 4 ± 2 nM; in experiment [2], 27300 ± 13300 nM. In the experiment on P. falciparum 3D7 (NFF or HEK293 IC50 / P. falciparum 3D7 72 h IC50), the “PfSI, Selectivity Index (mammalian cell IC50/P. falciparum IC50)” value was 4555–5896. In experiment [3], the “rescue of growth inhibitory activity by IPP supplementation” value is “not rescued”.

Regarding `CCC[C@@H]1C[C@@H](C(=O)N[C@@H]([C@H]2O[C@H](SC)[C@H](O)[C@@H](O)[C@H]2O)[C@H](C)Cl)N(C)C1` [Clindamycin, clindamycin], the IC50 is > 50000 nM with P. falciparum 3D7 (setting [4]); 9 ± 2 nM in the experiment on P. falciparum 3D7 (setting [5]); 5 ± 2 nM in the experiment on P. falciparum 3D7 (setting [6]); > 500 nM in experiment [3] (read-out: P. falciparum 3D7 IC50, +IPP); 4 ± 1 nM in experiment [3] (read-out: P. falciparum 3D7 IC50, -IPP). The “rescue of growth inhibitory activity by IPP supplementation” value in experiment [3] was “rescued”.
